{"source": "ChEMBL document CHEMBL3243961", "about": "“Synthesis and biological activity of 8-arylergolines” (1977)", "key": {"Rattus norvegicus [1]": {"species_on_record": "Rattus norvegicus", "experiment": "Oxytocic activity in rat uterus smooth muscle up to 10 ug/ml", "format": "functional, tissue-based", "details": "Muscle tissue"}, "[2]": {"target": "T1, Adrenergic receptor alpha (Rattus norvegicus) (UniProt P15823+P23944+P43140+P22086+P19328+P22909)", "experiment": "Blockade of alpha-adrenoceptor in rat aorta assessed as rightward shift in norepinephrine dose response curve", "format": "tissue-based"}, "Rattus norvegicus [3]": {"system": "Rattus norvegicus", "experiment": "Antidepressant activity in rat assessed as antimuricidal activity at 10 mg/kg, ip", "format": "functional, organism-based", "set-up": "dose 10 mg/kg", "outline": "(§1)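 Rats screened in an antimuricidal (mouse-killing) test, used as a possible indicator of antidepressant activity.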"}, "[4]": {"target": "Serotonin (5-HT) receptor (Rattus norvegicus) (UniProt P35563+P35365+P32305+P31388+Q9JJ16+P28564+P30994+Q62758+P08909+P14842+P30940+P35364+P19327+P28565)", "experiment": "Inhibition of 5-HT receptor in rat stomach fundus relative to methysergide", "format": "tissue-based"}, "Rattus norvegicus [5]": {"system": "Rattus norvegicus", "experiment": "Decrease in prolactin level in rat serum at 1 mg, ip by radioimmunoassay", "format": "functional", "outline": "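Rats received test compound ip at 1 mg per rat. Serum prolactin was then measured by radioimmunoassay, and the result was expressed as the percent drop in serum prolactin.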"}, "[6]": {"target": "T1, Adrenergic receptor alpha (Rattus norvegicus)", "experiment": "Blockade of alpha-adrenoceptor in rat aorta", "format": "tissue-based"}, "Rattus norvegicus [7]": {"system": "Rattus norvegicus", "experiment": "Antidepressant activity in rat assessed as antimuricidal activity at 20 mg/kg, ip", "format": "functional, organism-based", "set-up": "dose 20 mg/kg", "outline": "as §1"}, "Rattus norvegicus [8]": {"system": "Rattus norvegicus", "experiment": "Decrease in prolactin level in rat serum at 10 ug, ip by radioimmunoassay", "format": "functional"}, "Rattus norvegicus [9]": {"system": "Rattus norvegicus", "experiment": "Antidepressant activity in rat assessed as antimuricidal activity at 5 mg/kg, ip", "format": "functional, organism-based", "set-up": "dose 5 mg/kg", "outline": "as §1"}, "Rattus norvegicus [10]": {"system": "Rattus norvegicus", "experiment": "Antidepressant activity in rat assessed as antimuricidal activity at 0.625 mg/kg, ip", "format": "functional, organism-based", "set-up": "dose 0.625 mg/kg"}}, "note": "Activity calls are given as the source filed them. The rule behind the calls is not given here.", "data": [{"smiles": "Cc1ccc([C@@H]2C=C3c4cccc5[nH]cc(c45)C[C@H]3N(C)C2)cc1", "values": [{"measurement": "Activity", "setting": "Rattus norvegicus [1]", "result": "inactive"}]}, {"smiles": "CN1C[C@H](c2ccc3c(c2)OCO3)C=C2c3cccc4[nH]cc(c34)C[C@H]21", "values": [{"measurement": "fold change (FC)", "setting": "[2]", "result": 2}, {"measurement": "Activity", "setting": "Rattus norvegicus [1]", "result": "inactive"}, {"measurement": "Activity", "setting": "Rattus norvegicus [3]", "result": "Active"}, {"measurement": "5-HT antagonist potency relative to methysergide", "setting": "[4]", "result": 50, "unit": "%"}, {"measurement": "inhibition", "setting": "Rattus norvegicus [5]", "result": "inactive"}]}, {"smiles": "CN1C[C@H](c2ccccc2)C=C2c3cccc4c3[C@@H](CN4)C[C@H]21", "values": [{"measurement": "Activity", "setting": "Rattus norvegicus [1]", "result": "inactive"}]}, {"smiles": "CN1CC(c2ccc(O)cc2)C=C2c3cccc4c3[C@@H](CN4)C[C@H]21", "note": "(stereo partly drawn)", "values": [{"measurement": "Activity", "setting": "Rattus norvegicus [1]", "result": "inactive"}]}, {"smiles": "Cc1ccc([C@H]2C=C3c4cccc5c4[C@@H](CN5)C[C@H]3N(C)C2)cc1", "values": [{"measurement": "Activity", "setting": "Rattus norvegicus [1]", "result": "inactive"}]}, {"smiles": "COc1ccc([C@@H]2C=C3c4cccc5c4[C@@H](CN5)C[C@H]3N(C)C2)cc1", "values": [{"measurement": "Activity", "setting": "Rattus norvegicus [1]", "result": "inactive"}]}, {"smiles": "CN1C[C@@H](c2ccccc2)C=C2c3cccc4c3[C@@H](CN4)C[C@H]21", "values": [{"measurement": "Activity", "setting": "Rattus norvegicus [1]", "result": "inactive"}]}, {"smiles": "COc1ccc([C@H]2C=C3c4cccc5c4[C@@H](CN5)C[C@H]3N(C)C2)cc1", "values": [{"measurement": "Activity", "setting": "Rattus norvegicus [1]", "result": "inactive"}]}, {"smiles": "Cc1ccc([C@@H]2C=C3c4cccc5c4[C@@H](CN5)C[C@H]3N(C)C2)cc1", "values": [{"measurement": "Activity", "setting": "Rattus norvegicus [1]", "result": "inactive"}]}, {"smiles": "CN1C[C@@H](c2ccccc2)C=C2c3cccc4[nH]cc(c34)C[C@H]21.O=C(O)/C=C\\C(=O)O", "values": [{"measurement": "Activity", "setting": "Rattus norvegicus [1]", "result": "inactive"}, {"measurement": "inhibition", "setting": "[6]", "result": "Active"}, {"measurement": "Activity", "setting": "Rattus norvegicus [7]", "result": "inactive"}, {"measurement": "5-HT antagonist potency relative to methysergide", "setting": "[4]", "result": 10, "unit": "%"}, {"measurement": "inhibition (INH)", "setting": "Rattus norvegicus [5]", "result": 88, "unit": "%"}]}, {"smiles": "COc1ccc([C@@H]2C=C3c4cccc5[nH]cc(c45)C[C@H]3N(C)C2)cc1.O=C(O)/C=C\\C(=O)O", "values": [{"measurement": "Activity", "setting": "Rattus norvegicus [1]", "result": "inactive"}, {"measurement": "inhibition", "setting": "[6]", "result": "Active"}, {"measurement": "Activity", "setting": "Rattus norvegicus [3]", "result": "Active"}, {"measurement": "5-HT antagonist potency relative to methysergide", "setting": "[4]", "result": 100, "unit": "%"}, {"measurement": "inhibition (INH)", "setting": "Rattus norvegicus [5]", "result": 81, "unit": "%"}]}, {"smiles": "CC(C)[C@H]1C(=O)N2CCC[C@H]2[C@]2(O)O[C@](NC(=O)[C@@H]3C=C4c5cccc6[nH]cc(c56)C[C@H]4N(C)C3)(C(C)C)C(=O)N12", "note": "[ERGOCORNINE]", "values": [{"measurement": "inhibition (INH)", "setting": "Rattus norvegicus [8]", "result": 60, "unit": "%"}]}, {"smiles": "CN1CC(c2ccc(Cl)cc2)C=C2c3cccc4c3[C@@H](CN4)C[C@H]21", "note": "(stereo partly drawn)", "values": [{"measurement": "Activity", "setting": "Rattus norvegicus [1]", "result": "inactive"}]}, {"smiles": "CN1C[C@@H](c2ccc3c(c2)OCO3)C=C2c3cccc4c3[C@@H](CN4)C[C@H]21", "values": [{"measurement": "Activity", "setting": "Rattus norvegicus [1]", "result": "inactive"}]}, {"smiles": "CN1C[C@H](c2ccc3c(c2)OCO3)C=C2c3cccc4c3[C@@H](CN4)C[C@H]21", "values": [{"measurement": "Activity", "setting": "Rattus norvegicus [1]", "result": "inactive"}]}, {"smiles": "CN1C[C@H](c2ccccc2)C=C2c3cccc4[nH]cc(c34)C[C@H]21.O=C(O)/C=C\\C(=O)O", "values": [{"measurement": "fold change (FC)", "setting": "[2]", "result": 2}, {"measurement": "Activity", "setting": "Rattus norvegicus [1]", "result": "inactive"}, {"measurement": "Activity", "setting": "Rattus norvegicus [9]", "result": "Active"}, {"measurement": "5-HT antagonist potency relative to methysergide", "setting": "[4]", "result": 50, "unit": "%"}, {"measurement": "inhibition (INH)", "setting": "Rattus norvegicus [5]", "result": 71, "unit": "%"}]}, {"smiles": "CN1CCC=C2c3cccc4[nH]cc(c34)CC21", "note": "(racemic)", "values": [{"measurement": "Activity", "setting": "Rattus norvegicus [10]", "result": "Active"}]}]}
